The species named for series [1] is Cavia porcellus. The series can be described thus: Compound (5%) was evaluated for its effect on (no. of areas = 3)maximum score in HSV-1 cutaneous infection of guinea pig; expressed as maximum score. The class given is functional.
The next series relates to Human alphaherpesvirus 1. As to the kind of experiment: Compound (5%) was evaluated for its effect on (no. of areas = 3)mean peak lesion score in HSV-1 cutaneous infection of guinea pig; expressed as mean peak lesion score. The class given is functional.
For series [2], the species on record is Cavia porcellus. As to the kind of experiment: Compound (5%) was evaluated for its effect on (no. of areas = 3) time to start healing in HSV-1 cutaneous infection of guinea pig; expressed as time to start healing. The class given is functional.
Series [3] has as its system Vero. As to the kind of experiment: Compound was evaluated for antiviral activity against Herpes simplex virus (HSV) -2 (MS) in Vero cell cultures. Particulars: Chlorocebus sabaeus, read-out: ID50 (the source's name). The class given is functional. An outline of the steps: (§1)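 Vero cell cultures were infected with HSV-1 strain BWˢ or HSV-2 strain MS. Antiviral activity was read by the dye-uptake method. The 50% inhibitory dose (ID50) was obtained by linear regression.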

Series [4] concerns Vero. The series can be described thus: Compound was evaluated for antiviral activity against Herpes simplex virus (HSV) -1 (BW) in Vero cell cultures. The class given is functional. Particulars: Chlorocebus sabaeus, read-out: ID50 (the source's name). A digest of the protocol: as §1
For series [5], the species on record is Cavia porcellus. The series can be described thus: Compound (5%) was evaluated for its effect on (no. of areas = 3) mean area under lesion score-day curve in HSV-1 cutaneous infection of guinea pig; expressed as mean area under lesion score-day curve. The class given is functional.
The subject of series [6] is Mus musculus. As to the kind of experiment: Compound was evaluated for its effect on HSV -2 induced mortality in mice measured as mean survival time (MST) at the dose of 25 mg/kg per day. The class given is functional. An outline of the steps:
(§2)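 Female Swiss mice, 16–18 g, anesthetized and inoculated intracerebrally with 10 LD50 of HSV 2 (G strain), then randomized into groups of 8–12. Dosing was ip, b.i.d. for 5 consecutive days, starting 1 h postinfection. Mortality was followed for 21 days. P values were from the two-tailed Fisher exact test for survivors and the Gehan-Wilcoxon test for mean survival time.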

Series [7] is filed under the species Cavia porcellus. The series can be described thus: Compound (5%) was evaluated for its effect on (no. of areas = 4)maximum score in HSV-1 cutaneous infection of guinea pig; expressed as maximum score. The class given is functional.
Series [8] concerns Mus musculus. As to the kind of experiment: Compound was evaluated for its effect on HSV -2 induced mortality in mice measured as mean survival time (MST) at the dose of 100 mg/kg per day. The class given is functional. An outline of the steps: as §2
In series [9] the test system is Mus musculus. As to the kind of experiment: Compound was evaluated for its effect on HSV -2 induced mortality in mice measured as mean survival time (MST) at the dose of 12.5 mg/kg per day. The class given is functional. A digest of the protocol:
as §2

For series [10], the system named is Mus musculus. As to the kind of experiment: Compound was evaluated for its effect of HSV -2 induced mortality in mice measured as survivors/total (%) at the dose of 100 mg/kg per day; 3/8. The class given is functional. An outline of the steps:
as §2

The test system of series [11] is Mus musculus. As to the kind of experiment: Compound was evaluated for its effect of HSV -2 induced mortality in mice measured as survivors/total (%) at the dose of 25 mg/kg per day; 3/9. The class given is functional. A digest of the protocol: as §2
For series [12], the species on record is Cavia porcellus. The series can be described thus: Compound (5%) was evaluated for its effect on (no. of areas = 4)mean peak lesion score in HSV-1 cutaneous infection of guinea pig; expressed as mean peak lesion score. The class given is functional.
Series [13] is filed under the species Cavia porcellus. As to the kind of experiment: Compound (5%) was evaluated for its effect on (no. of areas = 4) time to start healing in HSV-1 cutaneous infection of guinea pig; expressed as time to start healing. The class given is functional.
Series [14] has as its system Mus musculus. As to the kind of experiment: Compound was evaluated for its effect on HSV -2 induced mortality in mice measured as mean survival time (MST) at the dose of 50 mg/kg per day. The class given is functional. A digest of the protocol: as §2
Series [15] deals with Mus musculus. As to the kind of experiment: Compound was evaluated for its effect of HSV -2 induced mortality in mice measured as survivors/total (%) at the dose of 50 mg/kg per day; 4/10. The class given is functional. An outline of the steps: as §2
In series [16] the test system is Mus musculus. The series can be described thus: Compound was evaluated for its effect of HSV -2 induced mortality in mice measured as survivors/total (%) at the dose of 12.5 mg/kg per day; 2/10. The class given is functional. A digest of the protocol:
as §2

Series [17] is filed under the species Cavia porcellus. As to the kind of experiment: Compound (5%) was evaluated for its effect on (no. of areas = 4) mean area under lesion score-day curve in HSV-1 cutaneous infection of guinea pig; expressed as mean area under lesion score-day curve. The class given is functional.
In series [18] the test system is Mus musculus. As to the kind of experiment: Compound was evaluated for its effect ofHSV -2 induced mortality in mice measured as survivors/total (%) at the dose of 12.5 mg/kg per day; 2/10. The class given is functional. A digest of the protocol:
as §2

For series [19], the system named is Mus musculus. As to the kind of experiment: Compound was evaluated for its effect ofHSV -2 induced mortality in mice measured as survivors/total (%) at the dose of 50 mg/kg per day; 3/10. The class given is functional. An outline of the steps:
as §2

Series [20] has as its system Mus musculus. The series can be described thus: Compound was evaluated for its effect on HSV -2 induced mortality in mice measured as survivors/total (%) at the dose of 200 mg/kg per day; 6/12. The class given is functional. A digest of the protocol: as §2
Series [21] deals with Mus musculus. As to the kind of experiment: Compound was evaluated for its effect on HSV -2 induced mortality in mice measured as mean survival time (MST) at the dose of 200 mg/kg per day. The class given is functional. An outline of the steps:
as §2

The test system of series [22] is Mus musculus. As to the kind of experiment: Compound was evaluated for its effect ofHSV -2 induced mortality in mice measured as survivors/total (%) at the dose of 25 mg/kg per day; 0/10. The class given is functional. An outline of the steps: as §2
Series [23] concerns Mus musculus. The series can be described thus: Compound was evaluated for its effect ofHSV -2 induced mortality in mice measured as survivors/total (%) at the dose of 100 mg/kg per day; 5/10. The class given is functional. An outline of the steps:
as §2

Series [24] deals with Mus musculus. As to the kind of experiment: Compound was evaluated for its effect of HSV -2 induced mortality in mice measured as survivors/total (%) at the dose of 25 mg/kg per day; 5/10. The class given is functional. A digest of the protocol:
as §2

Series [25] deals with Mus musculus. The series can be described thus: Compound was evaluated for its effect of HSV -2 induced mortality in mice measured as survivors/total (%) at the dose of 100 mg/kg per day; 3/10. The class given is functional. An outline of the steps: as §2
The test system of series [26] is Mus musculus. The series can be described thus: Compound was evaluated for its effect of HSV -2 induced mortality in mice measured as survivors/total (%) at the dose of 200 mg/kg per day; 6/10. The class given is functional. A digest of the protocol:
as §2

Series [27] is filed under the species Cavia porcellus. The series can be described thus: Compound (5%) was evaluated for its effect on (no. of areas =3) time to start healing in HSV-1 cutaneous infection of guinea pig; expressed as time to start healing. The class given is functional.
Series [28] concerns Mus musculus. As to the kind of experiment: Compound was evaluated for its effect of HSV -2 induced mortality in mice measured as survivors/total (%) at the dose of 50 mg/kg per day; 5/10. The class given is functional. An outline of the steps:
as §2

Substrate in series [29]: O=c1[nH]c(=O)n([C@@H]2O[C@H](CO)[C@@H](O)[C@@H]2F)cc1I
Particulars: Chlorocebus sabaeus; Vero.

Substrate in series [30]: Cc1cn([C@@H]2O[C@H](CO)[C@@H](O)[C@@H]2F)c(=O)[nH]c1=O
Particulars: Chlorocebus sabaeus; Vero.

Substrate in series [31]: NC1=NC(=O)C2N=CN(COCCO)C2=N1
Particulars: Chlorocebus sabaeus; Vero.

Values after ≈ are worked out from the molar mass of the structure shown.

The values that follow come from ChEMBL document CHEMBL1123741 (J Med Chem, 1987).

For `Cc1cn([C@@H]2O[C@H](CO)[C@@H](O)[C@@H]2F)c(=O)[nH]c1=O` [5-METHYL-2'-FLUOROARAURACIL], the Activity in the series filed under Cavia porcellus [1] came to 2.67 days; with Human alphaherpesvirus 1 it was 0.75; in the series listed under Cavia porcellus [2], 5.33 days; in the series listed under Cavia porcellus [5], 2.7. For the same molecule, the IC50 in the series with Vero [3] came to 0.13 µg/mL (≈ 0.5 µM); in the series on Vero [4] it was 1.3 µg/mL (≈ 5 µM).
With `NC1=NC(=O)C2N=CN(COCCO)C2=N1` (stereo not given), the MST with Mus musculus [6] amounted to 10 days; in the series with Mus musculus [8], 13 days; in the series on Mus musculus [9], 8 days; in the series with Mus musculus [14] it was 10 days. For the same molecule, the Activity in the series listed under Cavia porcellus [7] was 4 days; with Mus musculus [10], 3%; in the series with Mus musculus [11], 3%; in the series listed under Cavia porcellus [12], 2.5; in the series listed under Cavia porcellus [13] it was 6.25 days; with Mus musculus [15], 4%. In addition, the Activity was found to be 2% with Mus musculus [16] and 15.2 in the series filed under Cavia porcellus [17]. Also, the IC50 in the series on Vero [3] was determined as 1.1 µg/mL (≈ 4.88 µM); with Vero [4], 0.7 µg/mL (≈ 3.11 µM).
As to `CCc1cn([C@@H]2O[C@H](CO)[C@@H](O)[C@@H]2F)c(=O)[nH]c1=O`, the MST with Mus musculus [6] is 9 days; in the series with Mus musculus [8], 18 days; in the series with Mus musculus [9], 8 days; in the series with Mus musculus [14], 12 days; with Mus musculus [21] it was 19 days. The Activity in the series listed under Cavia porcellus [7] worked out at 3 days; in the series on Mus musculus [18] it was 2%; in the series with Mus musculus [19], 3%; in the series filed under Cavia porcellus [12], 1.5; in the series filed under Cavia porcellus [13], 6.5 days; with Mus musculus [20], 6%. Besides, the Activity in the series with Mus musculus [22] is 0%; with Mus musculus [23], 5%; in the series filed under Cavia porcellus [17], 10. For the same molecule, the IC50 in the series on Vero [3] worked out at 2.7 µg/mL (≈ 9.85 µM); with Vero [4] it was 0.99 µg/mL (≈ 3.61 µM).
Regarding `O=c1[nH]c(=O)n([C@@H]2O[C@H](CO)[C@@H](O)[C@@H]2F)cc1I` [FIALURIDINE], the MST with Mus musculus [6] was 18 days; in the series on Mus musculus [8], 13 days; in the series with Mus musculus [9] it was 10 days; in the series on Mus musculus [14], 18 days; in the series on Mus musculus [21], 21 days. Moreover, the Activity in the series listed under Cavia porcellus [1] came out at 3 days; in the series on Mus musculus [24], 5%; in the series filed under Cavia porcellus [12], 1; in the series with Mus musculus [25] it was 3%; in the series on Mus musculus [26], 6%; in the series listed under Cavia porcellus [27], 4.67 days. For the same molecule, the Activity in the series on Mus musculus [28] was determined as 5%; in the series on Mus musculus [16], 2%; in the series listed under Cavia porcellus [5] it was 9.6. The results for the IC50 in the series on Vero [3] and with Vero [4] were 0.64 µg/mL (≈ 1.72 µM) and 0.96 µg/mL (≈ 2.58 µM), respectively.

B1: Thymidine kinase, cytosolic (Homo sapiens), P04183 (protein)
chain: MSCINLPTVLPGSPSKTRGQIQVILGPMFSGKSTELMRRVRRFQIAQYKCLVIKYAKDTRYSSSFCTHDRNTMEALPACLLRDVAQEALGVAVIGIDEGQFFPDIVEFCEAMANAGKTVIVAALDGTFQRKPFGAILNLVPLAESVVKLTAVCMECFREAAYTKRLGTEKEVEVIGGADKYHSVCRLCYFKKASGQPAGPDNKENCPVPGKPGEAVAARKLFAPQQILQCSPAN
For the molecule B1, the inhibition constant (Ki) was 53 µM in [29], 60 µM in series [30] and > 4920 µM in series [31].
